Values after ≈ are worked out from the molar mass of the structure shown. Each block holds one compound with its values, some of them ahead of it. Active and inactive are the calls of the source. The calls are words filed in the database; no cut-off is given here.
Key:
[1] = tested on: Candida albicans; assay: Antibiofilm activity against Candida albicans ATCC 28366 at up to 96 ug/ml incubated for 24 to 48 hrs by crystal violet staining based absorbance spectrometry analysis; format: functional, organism-based; conditions: dose <= 96.0 µg/ml, time 24-48 hrs
In short: (§1)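 Overnight cultures (37 °C, aerobic, Sabouraud pH 7.0) adjusted to OD660 0.2, mixed 1:1 with two-fold serial dilutions in medium and incubated at 37 °C. Biofilm stained with crystal violet, dye released in 75% ethanol, A550 read. Growth relative to compound-free wells (100%) after blank subtraction. At least two independent experiments in triplicate, t test.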

[2] = tested on: Candida albicans; assay: Antifungal activity against Candida albicans ATCC 28366 assessed as reduction in fungal growth at up to 64 ug/ml incubated for 24 hrs by plate count determination; format: functional, organism-based; conditions: dose <= 64.0 µg/ml
[3] = tested on: Candida albicans; assay: Antibiofilm activity against Candida albicans ATCC 28366 assessed as disruption of preformed biofilm incubated for 12 hrs by crystal violet staining based absorbance spectrometry analysis; format: functional, organism-based
In short: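 Mature biofilms grown 36 to 48 h in Sabouraud pH 7.0 without compound; medium and free cells removed, rinsed with 50 mM PBS pH 7.0, then two-fold serial dilutions in PBS added for 12 h at 37 °C. Residual biofilm stained with crystal violet, dye released in 75% ethanol, A550 read. PBS-treated biofilms as controls.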

[4] = tested on: Candida albicans; assay: Antibiofilm activity against Candida albicans ATCC 28366 assessed as inhibition of biofilm formation at 0.5 to 32 ug/ml incubated for 24 to 48 hrs by crystal violet staining based absorbance spectrometry analysis; format: functional, organism-based; conditions: dose 0.5-32 µg/ml, time 24-48 hrs; in short: as §1
[5] = tested on: Candida albicans; assay: Antibiofilm activity against Candida albicans ATCC 28366 incubated for 24 to 48 hrs by crystal violet staining based absorbance spectrometry analysis; format: functional, organism-based; conditions: time 24-48 hrs; in short: as §1
[6] = tested on: Candida albicans; assay: Antifungal activity against Candida albicans ATCC 28366 assessed as reduction in fungal growth incubated for 24 hrs by plate count determination; format: functional, organism-based
[7] = tested on: Candida albicans; assay: Antibiofilm activity against Candida albicans ATCC 28366 assessed as reduction in hyphae formation at 4 ug/ml incubated for 4 hrs in spider medium by microscopic analysis; format: functional, organism-based; conditions: dose 4.0 µg/ml
In short: (§2)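 Yeast-form cells grown overnight in YPD at 30 °C. 50 µL inoculated into 5 mL hypha-inducing medium (e.g., Spider: 1% nutrient broth, 1% mannitol, 0.2% K2HPO4, pH 7.2) containing two-fold dilutions, then 4 h at 37 °C. At least 100 cells per replicate counted as hypha (pseudohyphae and intermediates included) or yeast. Compound-free control for maximal conversion. At least two independent experiments in triplicate.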

[8] = tested on: Candida albicans; assay: Antibiofilm activity against Candida albicans ATCC 28366 assessed as inhibition of nitrogen deprivation induced morphological switching at 1 to 4 ug/ml incubated for 4 hrs in SLAD media by microscopic analysis; format: functional, organism-based; conditions: dose 1-4 µg/ml; in short: as §2
[9] = tested on: Candida albicans; assay: Antibiofilm activity against Candida albicans ATCC 28366 assessed as inhibition of morphological switching at 1 ug/ml incubated for 4 hrs in YPD medium with fetal bovine serum by microscopic analysis; format: functional, organism-based; conditions: dose 1.0 µg/ml; in short: as §2
[10] = tested on: Candida albicans; assay: Antibiofilm activity against Candida albicans ATCC 28366 at 1 ug/ml incubated for 24 to 48 hrs by crystal violet staining based absorbance spectrometry analysis; format: functional, organism-based; conditions: dose 1.0 µg/ml, time 24-48 hrs; in short: as §1
[11] = tested on: Candida albicans; assay: Antifungal activity against Candida albicans ATCC 28366 assessed as inhibition of fungal growth incubated for 24 hrs by plate count determination; format: functional
In short: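 Biofilm-assay setup (Sabouraud pH 7.0, inoculum OD660 0.2, serial two-fold dilutions, 37 °C). […] Highest value kept when replicates differ. At least two independent experiments in triplicate.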

[12] = Cytotoxicity against human B11 cells assessed as reduction in cell viability at 96 ug/ml incubated for 2 hrs by MTT assay; format: toxicity, cell-based; conditions: b11, 2 h, dose 96 µg/ml
In short: (§3)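 B11 human oral epithelial cells in K-SFM with bovine pituitary extract and EGF, grown to confluence (1 × 10⁵ cells/well, 37 °C, 5% CO2). Treated with two-fold dilutions from 96 to 1.5 µg/mL for 2 or 24 h, then MTT viability read. Triplicate, mean ± SD.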

[13] = tested on: Candida albicans; assay: Antibiofilm activity against Candida albicans ATCC 28366 assessed as reduction in fungal growth at 1 to 4 ug/ml incubated for 4 hrs in spider medium by plate count determination; format: functional, organism-based; conditions: dose 1-4 µg/ml
In short: (§4)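 After the 4 h, 37 °C morphogenesis incubation in Spider medium (YPD overnight inoculum, 50 µL into 5 mL), OD660 measured to follow fungal growth; C. albicans viability confirmed by plate count.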

[14] = tested on: Candida albicans; assay: Antibiofilm activity against Candida albicans ATCC 28366 assessed as reduction in filamentation by measuring joint hyphae cell elongation at 1 ug/ml incubated for 4 hrs in spider medium by microscopic analysis; format: functional, organism-based; conditions: dose 1.0 µg/ml; in short: as §2
[15] = tested on: Candida albicans; assay: Antibiofilm activity against Candida albicans ATCC 28366 assessed as inhibition of morphogenesis at 1 to 4 ug/ml incubated for 4 hrs in spider medium by microscopic analysis; format: functional, organism-based; conditions: dose 1-4 µg/ml; in short: as §2
[16] = tested on: Candida albicans; assay: Antibiofilm activity against Candida albicans ATCC 28366 assessed as inhibition of filamentation at 2 ug/ml incubated for 4 hrs in Lee's medium by microscopic analysis; format: functional, organism-based; conditions: dose 2.0 µg/ml; in short: as §2
[17] = tested on: Candida albicans; assay: Antibiofilm activity against Candida albicans ATCC 28366 assessed as inhibition of N-acetylglucosamine induced morphological switching at 1 to 4 ug/ml incubated for 4 hrs by microscopic analysis; format: functional, organism-based; conditions: dose 1-4 µg/ml; in short: as §2
[18] = tested on: Candida albicans; assay: Antibiofilm activity against Candida albicans LAM-1 assessed as reduction in fungal growth at 1 to 4 ug/ml incubated for 4 hrs in spider medium by plate count determination; format: functional, organism-based; conditions: dose 1-4 µg/ml; in short: as §4
[19] = Cytotoxicity against human B11 cells assessed as reduction in cell viability at >=24 ug/ml incubated for 24 hrs by MTT assay; format: toxicity, cell-based; conditions: b11, 24 h, dose > 24 µg/ml; in short: as §3
[20] = tested on: Candida albicans; assay: Antibiofilm activity against FITC labeled Candida albicans ATCC 28366 in human GMSM-K cells assessed as reduction in fungal adherence to cells incubated for 4 hrs by fluorescence microscopic analysis; format: functional, organism-based; conditions: dose 6-48 µg/ml
In short: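 Confluent GMSM-K monolayers (DMEM, 10% FBS) pre-incubated 30 min with two-fold dilutions in DMEM (37 °C, 5% CO2). FITC-labelled yeast (0.03 mg/mL FITC in 0.5 M NaHCO3 pH 8, 30 min, 37 °C) added at MOI 10³ for 4 h. After PBS washes, fluorescence read (ex 495/em 525 nm) as % of compound-free wells. Two independent experiments in triplicate.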

[21] = tested on: Candida albicans; assay: Antibiofilm activity against Candida albicans ATCC 28366 assessed as short hyphae formation at 2 ug/ml incubated for 4 hrs in spider medium by microscopic analysis; format: functional, organism-based; conditions: dose 2.0 µg/ml; in short: as §2
[22] = tested on: Candida albicans; assay: Antibiofilm activity against Candida albicans LAM-1 at 4 ug/ml incubated for 24 to 48 hrs by crystal violet staining based absorbance spectrometry analysis; format: functional, organism-based; conditions: dose 4.0 µg/ml, time 24-48 hrs; in short: as §1
[23] = tested on: Candida albicans; assay: Antibiofilm activity against Candida albicans ATCC 28366 assessed as small subpopulation of hyphae formation at 2 ug/ml incubated for 4 hrs in spider medium by microscopic analysis; format: functional, organism-based; conditions: dose 2.0 µg/ml; in short: as §2
[24] = tested on: Candida albicans; assay: Antibiofilm activity against Candida albicans ATCC 28366 assessed as reduction in fungal growth at 8 ug/ml incubated for 4 hrs in spider medium by plate count determination; format: functional, organism-based; conditions: dose 8.0 µg/ml; in short: as §4
[25] = tested on: Candida albicans; assay: Antibiofilm activity against Candida albicans LAM-1 assessed as reduction in fungal growth at 8 ug/ml incubated for 4 hrs in spider medium by plate count determination; format: functional, organism-based; conditions: dose 8.0 µg/ml; in short: as §4
[26] = tested on: Candida albicans; assay: Antibiofilm activity against Candida albicans ATCC 28366 assessed as inhibition of N-acetylglucosamine induced morphological switching at 8 ug/ml incubated for 4 hrs by microscopic analysis; format: functional, organism-based; conditions: dose 8.0 µg/ml; in short: as §2
[27] = tested on: Candida albicans; assay: Antibiofilm activity against Candida albicans ATCC 28366 assessed as inhibition of morphogenesis at 8 ug/ml incubated for 4 hrs in spider medium by microscopic analysis; format: functional, organism-based; conditions: dose 8.0 µg/ml; in short: as §2
[28] = tested on: Candida albicans; assay: Antibiofilm activity against Candida albicans ATCC 28366 assessed as inhibition of filamentation at 8 ug/ml incubated for 4 hrs in Lee's medium by microscopic analysis; format: functional, organism-based; conditions: dose 8.0 µg/ml; in short: as §2
[29] = tested on: Candida albicans; assay: Antibiofilm activity against Candida albicans ATCC 28366 assessed as inhibition of morphological switching at 8 ug/ml incubated for 4 hrs in YPD medium with fetal bovine serum by microscopic analysis; format: functional, organism-based; conditions: dose 8.0 µg/ml; in short: as §2
[30] = tested on: Candida albicans; assay: Antibiofilm activity against Candida albicans LAM-1 assessed as inhibition of morphogenesis at 8 ug/ml incubated for 4 hrs in spider medium by microscopic analysis; format: functional, organism-based; conditions: dose 8.0 µg/ml; in short: as §2
[31] = tested on: Candida albicans; assay: Antibiofilm activity against Candida albicans ATCC 28366 assessed as inhibition of nitrogen deprivation induced morphological switching at 8 ug/ml incubated for 4 hrs in SLAD media by microscopic analysis; format: functional, organism-based; conditions: dose 8.0 µg/ml; in short: as §2
[32] = tested on: Candida albicans; assay: Antibiofilm activity against Candida albicans ATCC 28366 assessed as inhibition of biofilm formation at 2 ug/ml incubated for 24 to 48 hrs by crystal violet staining based absorbance spectrometry analysis; format: functional, organism-based; conditions: dose 2.0 µg/ml, time 24-48 hrs; in short: as §1
[33] = tested on: Candida albicans; assay: Fungicidal activity against Candida albicans ATCC 28366 assessed as prevention of colony formation incubated for 24 hrs; format: functional
[34] = tested on: Candida albicans; assay: Antibiofilm activity against Candida albicans ATCC 28366 at 48 ug/ml incubated for 24 to 48 hrs by crystal violet staining based absorbance spectrometry analysis; format: functional, organism-based; conditions: dose 48.0 µg/ml, time 24-48 hrs; in short: as §1

Structure (SMILES): CN1C[C@@H](Cc2ccccc2)N(C)C[C@H]1Cc1ccccc1
Activity [1]: inactive

Structure (SMILES): c1ccc(COc2ccc(C[C@H]3CN[C@H](Cc4ccccc4)CN3)cc2)cc1
Activity [2]: inactive | Activity [3]: inactive | inhibition [4]: Active

Structure (SMILES): Oc1ccc(C[C@@H]2CN[C@H](Cc3ccccc3)CN2)cc1
Activity [3]: inactive | Activity [5]: inactive | Activity [6]: inactive

MIC [11]: 96 µg/mL (≈ 258 µM)
Structure (SMILES): c1ccc(COc2ccc(C[C@H]3CN[C@@H](Cc4ccccc4)CN3)cc2)cc1
Activity [7]: Active | inhibition [8]: inactive | inhibition [9]: Active | Activity [10]: Active | Activity [12]: Toxic | Activity [13]: inactive | Activity [14]: inactive | inhibition [15]: Active | inhibition [16]: Active | inhibition [17]: inactive | Activity [18]: inactive | Activity [2]: inactive | Activity [3]: inactive | inhibition [4]: Active | Activity [19]: Toxic | Activity [20]: Dose-Dependent Effect | Activity [21]: Active | Activity [22]: Active | Activity [23]: Active

Structure (SMILES): CN1C[C@H](Cc2ccc(OCc3ccccc3)cc2)N(C)C[C@@H]1Cc1ccccc1
Activity [24]: inactive | Activity [25]: inactive | inhibition [26]: inactive | inhibition [27]: inactive | inhibition [28]: inactive | inhibition [29]: inactive | inhibition [30]: inactive | Activity [5]: inactive | Activity [6]: inactive | inhibition [31]: inactive

Structure (SMILES): CN1C[C@H](Cc2ccccc2)N(C)C[C@H]1Cc1ccccc1
Activity [1]: inactive

MIC [11]: 24 µg/mL (≈ 50.1 µM)
Structure (SMILES): c1ccc(COc2ccc(C[C@H]3CN[C@@H](Cc4ccc(OCc5ccccc5)cc4)CN3)cc2)cc1
inhibition [32]: Active | MFC [33]: 24 µg/mL (≈ 50.1 µM) | Activity [3]: inactive

MIC [11]: > 128 µg/mL
Structure (SMILES): c1ccc(COc2ccc(C[C@H]3CN[C@H](Cc4ccc(OCc5ccccc5)cc4)CN3)cc2)cc1
Activity [34]: Active | Activity [3]: inactive

Structure (SMILES): c1ccc(COc2ccc(C[C@@H]3CN[C@H](Cc4ccccc4)CN3)cc2)cc1
Activity [13]: inactive | inhibition [15]: Active | Activity [18]: inactive | Activity [2]: inactive | Activity [3]: inactive | inhibition [4]: Active

MIC [11]: > 128 µg/mL
Structure (SMILES): c1ccc(COc2ccc(C[C@@H]3CN[C@@H](Cc4ccccc4)CN3)cc2)cc1
Activity [2]: inactive | Activity [3]: inactive | inhibition [4]: Active
